Measured values taken from ChEMBL document CHEMBL5724801, “EUbOPEN Chemogenomics Library - Multiplex” (2024).
Where “and” joins values, the source holds several entries; their conditions need not be identical. Equal values may be shown once.

System: Fibroblast
Experiment: Multiplex assay against human fibroblast
Assay type: toxicity, cell-based
Method in brief: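 Imaging took place on a CQ1 microscope at 37°C and 5% CO2 once compound had been added to live cells stained at seeding with Hoechst33342, BioTracker Green Microtubule Cytoskeleton Dye, MitoTracker Red and Annexin V Alexa Fluor 680. CellPathfinder machine-learning gating classed cells as Hoechst high-intensity objects or normal cells, classed normal cells as having healthy, pyknosed or fragmented nuclei, and classed pyknosed cells as mitotic or apoptotic. Tubulin, mitochondrial-mass and membrane-permeability phenotypes are per cents of the healthy-nucleus cells.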

[1] = 12 h, 1 µM, compound concentration 1 uM
[2] = 12 h, 10 µM, compound concentration 10 uM
[3] = 24 h, 1 µM, compound concentration 1 uM
[4] = 24 h, 10 µM, compound concentration 10 uM
[5] = 48 h, 1 µM, compound concentration 1 uM
[6] = 48 h, 10 µM, compound concentration 10 uM

O=C(Nc1cc(-c2ccccc2)nn1-c1ccccc1F)c1ccc([N+](=O)[O-])cc1
Population Apoptotic (%) [1]: 28% and 32% | Population Fragmented Nuclei (%) [1]: 17% and 19% | Population Healthy Nuclei (%) [1]: 71% and 55% | Population Hoechst High Intensity Objects (%) [1]: 2% and 8% | Population Membrane Permeable-Phenotype (%) [1]: 1% and 4% | Population Mitochondria Different-Phenotype (%) [1]: 1% and 9% | Population Mitotic Cells (%) [1]: 71% and 67% | Population Normal (%) [1]: 97% and 91% | Population Pyknosed Nuclei (%) [1]: 10% and 25% | Population Tubulin-Different-Phenotype (%) [1]: 22% and 53% | Total Cell Count [1]: 138 and 160 | Population Apoptotic (%) [2]: 28% and 45% | Population Fragmented Nuclei (%) [2]: 10% and 25% | Population Healthy Nuclei (%) [2]: 66% and 47% | Population Hoechst High Intensity Objects (%) [2]: 2% and 6% | Population Membrane Permeable-Phenotype (%) [2]: 1% and 6% | Population Mitochondria Different-Phenotype (%) [2]: 4% and 3% | Population Mitotic Cells (%) [2]: 71% and 54% | Population Normal (%) [2]: 97% and 93% | Population Pyknosed Nuclei (%) [2]: 22% and 26% | Population Tubulin-Different-Phenotype (%) [2]: 48% and 77% | Total Cell Count [2]: 170 and 149 | Population Apoptotic (%) [3]: 53% and 50% | Population Fragmented Nuclei (%) [3]: 16% and 25% | Population Healthy Nuclei (%) [3]: 74% and 53% | Population Hoechst High Intensity Objects (%) [3]: 2% and 7% | Population Membrane Permeable-Phenotype (%) [3]: 0% and 6% | Population Mitochondria Different-Phenotype (%) [3]: 0% and 2% | Population Mitotic Cells (%) [3]: 46% and 50% | Population Normal (%) [3]: 97% and 92% | Population Pyknosed Nuclei (%) [3]: 9% and 20% | Population Tubulin-Different-Phenotype (%) [3]: 18% and 52% | Total Cell Count [3]: 135 and 156 | Population Apoptotic (%) [4]: 26% and 28% | Population Healthy Nuclei (%) [4]: 76% and 53% | Population Hoechst High Intensity Objects (%) [4]: 4% and 6% | Population Membrane Permeable-Phenotype (%) [4]: 1% and 9% | Population Mitochondria Different-Phenotype (%) [4]: 7% and 1% | Population Mitotic Cells (%) [4]: 73% and 72% | Population Normal (%) [4]: 95% and 93% | Population Pyknosed Nuclei (%) [4]: 16% and 18% | Population Tubulin-Different-Phenotype (%) [4]: 49% and 69% | Total Cell Count [4]: 163 and 147 | Population Apoptotic (%) [5]: 54% and 55% | Population Fragmented Nuclei (%) [5]: 23% and 30% | Population Healthy Nuclei (%) [5]: 67% and 53% | Population Hoechst High Intensity Objects (%) [5]: 7% | Population Membrane Permeable-Phenotype (%) [5]: 1% and 5% | Population Mitochondria Different-Phenotype (%) [5]: 0% and 4% | Population Mitotic Cells (%) [5]: 45% and 44% | Population Normal (%) [5]: 92% | Population Pyknosed Nuclei (%) [5]: 8% and 15% | Population Tubulin-Different-Phenotype (%) [5]: 18% and 54% | Total Cell Count [5]: 145 and 183 | Population Apoptotic (%) [6]: 66% and 52% | Population Fragmented Nuclei (%) [6]: 16% and 31% | Population Healthy Nuclei (%) [6]: 70% and 54% | Population Hoechst High Intensity Objects (%) [6]: 7% and 5% | Population Membrane Permeable-Phenotype (%) [6]: 3% and 6% | Population Mitochondria Different-Phenotype (%) [6]: 3% | Population Mitotic Cells (%) [6]: 33% and 47% | Population Normal (%) [6]: 92% and 94% | Population Pyknosed Nuclei (%) [6]: 12% and 14% | Population Tubulin-Different-Phenotype (%) [6]: 55% and 66% | Total Cell Count [6]: 160 and 153

CN(C)C/C=C/C(=O)Nc1ccc(C(=O)N2CCCC(Nc3ncc(Cl)c(-c4c[nH]c5ccccc45)n3)C2)cc1 (stereo not given)
Population Apoptotic (%) [1]: 48% and 46% | Population Fragmented Nuclei (%) [1]: 15% and 21% | Population Healthy Nuclei (%) [1]: 64% and 53% | Population Hoechst High Intensity Objects (%) [1]: 2% and 6% | Population Membrane Permeable-Phenotype (%) [1]: 2% and 3% | Population Mitochondria Different-Phenotype (%) [1]: 11% and 13% | Population Mitotic Cells (%) [1]: 51% and 53% | Population Normal (%) [1]: 97% and 93% | Population Pyknosed Nuclei (%) [1]: 19% and 25% | Population Tubulin-Different-Phenotype (%) [1]: 40% | Total Cell Count [1]: 152 and 182 | Population Apoptotic (%) [2]: 59% and 48% | Population Fragmented Nuclei (%) [2]: 18% and 23% | Population Healthy Nuclei (%) [2]: 53% and 41% | Population Hoechst High Intensity Objects (%) [2]: 4% and 8% | Population Mitochondria Different-Phenotype (%) [2]: 37% and 19% | Population Mitotic Cells (%) [2]: 40% and 51% | Population Normal (%) [2]: 95% and 91% | Population Pyknosed Nuclei (%) [2]: 27% and 35% | Population Tubulin-Different-Phenotype (%) [2]: 77% and 58% | Total Cell Count [2]: 140 and 147 | Population Apoptotic (%) [3]: 68% and 37% | Population Fragmented Nuclei (%) [3]: 25% and 26% | Population Healthy Nuclei (%) [3]: 48% and 49% | Population Hoechst High Intensity Objects (%) [3]: 7% | Population Membrane Permeable-Phenotype (%) [3]: 2% and 10% | Population Mitochondria Different-Phenotype (%) [3]: 7% and 10% | Population Mitotic Cells (%) [3]: 31% and 62% | Population Normal (%) [3]: 92% | Population Pyknosed Nuclei (%) [3]: 26% and 23% | Population Tubulin-Different-Phenotype (%) [3]: 40% and 54% | Total Cell Count [3]: 155 and 181 | Population Apoptotic (%) [4]: 65% and 47% | Population Fragmented Nuclei (%) [4]: 13% and 30% | Population Healthy Nuclei (%) [4]: 49% and 42% | Population Hoechst High Intensity Objects (%) [4]: 2% and 6% | Population Membrane Permeable-Phenotype (%) [4]: 0% and 5% | Population Mitochondria Different-Phenotype (%) [4]: 52% and 35% | Population Mitotic Cells (%) [4]: 34% and 52% | Population Normal (%) [4]: 97% and 93% | Population Pyknosed Nuclei (%) [4]: 37% and 27% | Population Tubulin-Different-Phenotype (%) [4]: 84% and 72% | Total Cell Count [4]: 119 and 149 | Population Apoptotic (%) [5]: 63% and 60% | Population Fragmented Nuclei (%) [5]: 33% and 35% | Population Healthy Nuclei (%) [5]: 36% and 40% | Population Hoechst High Intensity Objects (%) [5]: 10% and 8% | Population Membrane Permeable-Phenotype (%) [5]: 2% and 8% | Population Mitochondria Different-Phenotype (%) [5]: 20% and 25% | Population Mitotic Cells (%) [5]: 36% and 40% | Population Normal (%) [5]: 90% and 91% | Population Pyknosed Nuclei (%) [5]: 30% and 24% | Population Tubulin-Different-Phenotype (%) [5]: 48% and 68% | Total Cell Count [5]: 150 and 158 | Population Apoptotic (%) [6]: 77% and 68% | Population Fragmented Nuclei (%) [6]: 28% and 27% | Population Healthy Nuclei (%) [6]: 20% and 41% | Population Hoechst High Intensity Objects (%) [6]: 14% and 13% | Population Membrane Permeable-Phenotype (%) [6]: 0% and 17% | Population Mitochondria Different-Phenotype (%) [6]: 55% and 29% | Population Mitotic Cells (%) [6]: 22% and 31% | Population Normal (%) [6]: 85% and 86% | Population Pyknosed Nuclei (%) [6]: 51% and 30% | Population Tubulin-Different-Phenotype (%) [6]: 66% and 80% | Total Cell Count [6]: 103 and 130

COc1cc2nc(N3CCN(C(=O)COc4c(OC)cccc4C(C)C)CC3)nc(N)c2cc1OC.Cl.Cl
Population Apoptotic (%) [1]: 50% and 36% | Population Fragmented Nuclei (%) [1]: 17% and 39% | Population Healthy Nuclei (%) [1]: 51% and 42% | Population Hoechst High Intensity Objects (%) [1]: 4% and 9% | Population Membrane Permeable-Phenotype (%) [1]: 3% and 5% | Population Mitochondria Different-Phenotype (%) [1]: 6% and 7% | Population Mitotic Cells (%) [1]: 50% and 63% | Population Normal (%) [1]: 95% and 90% | Population Pyknosed Nuclei (%) [1]: 30% and 18% | Population Tubulin-Different-Phenotype (%) [1]: 40% and 43% | Total Cell Count [1]: 123 and 182 | Population Apoptotic (%) [2]: 33% and 29% | Population Fragmented Nuclei (%) [2]: 13% and 22% | Population Healthy Nuclei (%) [2]: 47% and 46% | Population Hoechst High Intensity Objects (%) [2]: 20% and 10% | Population Membrane Permeable-Phenotype (%) [2]: 0% and 4% | Population Mitochondria Different-Phenotype (%) [2]: 15% and 8% | Population Mitotic Cells (%) [2]: 66% and 70% | Population Normal (%) [2]: 79% and 89% | Population Pyknosed Nuclei (%) [2]: 38% and 30% | Population Tubulin-Different-Phenotype (%) [2]: 63% and 56% | Total Cell Count [2]: 346 and 283 | Population Apoptotic (%) [3]: 68% and 57% | Population Fragmented Nuclei (%) [3]: 23% and 40% | Population Healthy Nuclei (%) [3]: 58% and 42% | Population Hoechst High Intensity Objects (%) [3]: 3% and 11% | Population Membrane Permeable-Phenotype (%) [3]: 1% and 5% | Population Mitochondria Different-Phenotype (%) [3]: 9% and 11% | Population Mitotic Cells (%) [3]: 31% and 42% | Population Normal (%) [3]: 96% and 88% | Population Pyknosed Nuclei (%) [3]: 17% | Population Tubulin-Different-Phenotype (%) [3]: 39% and 50% | Total Cell Count [3]: 128 and 180 | Population Apoptotic (%) [4]: 40% and 33% | Population Fragmented Nuclei (%) [4]: 13% and 25% | Population Healthy Nuclei (%) [4]: 45% and 40% | Population Hoechst High Intensity Objects (%) [4]: 39% and 23% | Population Membrane Permeable-Phenotype (%) [4]: 0% and 4% | Population Mitotic Cells (%) [4]: 60% and 66% | Population Normal (%) [4]: 60% and 76% | Population Pyknosed Nuclei (%) [4]: 41% and 34% | Population Tubulin-Different-Phenotype (%) [4]: 38% and 47% | Total Cell Count [4]: 344 and 273 | Population Apoptotic (%) [5]: 65% and 42% | Population Fragmented Nuclei (%) [5]: 31% and 45% | Population Healthy Nuclei (%) [5]: 51% and 43% | Population Hoechst High Intensity Objects (%) [5]: 4% and 10% | Population Membrane Permeable-Phenotype (%) [5]: 0% and 8% | Population Mitochondria Different-Phenotype (%) [5]: 11% and 10% | Population Mitotic Cells (%) [5]: 35% and 57% | Population Normal (%) [5]: 96% and 89% | Population Pyknosed Nuclei (%) [5]: 16% and 11% | Population Tubulin-Different-Phenotype (%) [5]: 30% and 57% | Total Cell Count [5]: 125 and 193 | Population Apoptotic (%) [6]: 45% and 30% | Population Fragmented Nuclei (%) [6]: 12% and 33% | Population Healthy Nuclei (%) [6]: 45% and 33% | Population Hoechst High Intensity Objects (%) [6]: 52% and 31% | Population Membrane Permeable-Phenotype (%) [6]: 2% and 9% | Population Mitochondria Different-Phenotype (%) [6]: 10% and 0% | Population Mitotic Cells (%) [6]: 54% and 69% | Population Normal (%) [6]: 47% and 68% | Population Pyknosed Nuclei (%) [6]: 42% and 33% | Population Tubulin-Different-Phenotype (%) [6]: 42% and 43% | Total Cell Count [6]: 358 and 311
